We go through one molecule from ChEMBL document CHEMBL1148673, “Peptidomimetic C5a receptor antagonists with hydrophobic substitutions at the C-terminus: increased receptor specificity and in vivo activity” (Bioorg Med Chem Lett, 2006).

The nature of data set [1]: Stability in human liver microsome after 1 hr. As to conditions: liver microsomes, read-out: Stability. The class given is ADME. The method, boiled down: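 Compound incubated with human liver microsomes, 1 h at 37 °C; read-out is % of parent remaining.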
For another data set, the system named is J774.A1. The data set can be described thus: Inhibition of C5a-induced chemotaxis of mouse J774A.1 cells. The data set is classed as functional, cell-based. The gist of the method: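 Mouse J774A.1 cells; chemotaxis induced by C5a, inhibition measured and IC50 (µM) determined.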
The next data set addresses CYP3A4 (Homo sapiens, UniProt P08684). Put plainly: Inhibition of CYP3A4 at 10 uM. The class given is ADME.
The target of another data set is Vasopressin V1a receptor (Homo sapiens, UniProt P37288). Put plainly: Binding affinity to V1a receptor.
Sequence of Vasopressin V1a receptor (P37288 whole entry): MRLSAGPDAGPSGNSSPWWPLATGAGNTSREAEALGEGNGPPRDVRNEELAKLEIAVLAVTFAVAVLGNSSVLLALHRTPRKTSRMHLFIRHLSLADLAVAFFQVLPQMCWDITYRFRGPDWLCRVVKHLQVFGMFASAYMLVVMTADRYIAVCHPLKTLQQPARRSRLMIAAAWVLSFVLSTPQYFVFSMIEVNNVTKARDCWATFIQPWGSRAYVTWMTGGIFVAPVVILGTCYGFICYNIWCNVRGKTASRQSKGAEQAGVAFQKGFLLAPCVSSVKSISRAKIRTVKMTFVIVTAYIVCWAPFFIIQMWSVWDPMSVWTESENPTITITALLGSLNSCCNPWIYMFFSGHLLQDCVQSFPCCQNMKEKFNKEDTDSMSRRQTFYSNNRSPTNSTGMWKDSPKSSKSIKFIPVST
The target of data set [2] is T1, C5a anaphylatoxin chemotactic receptor 1 (Homo sapiens, UniProt P21730).
T1 sequence (P21730 whole entry): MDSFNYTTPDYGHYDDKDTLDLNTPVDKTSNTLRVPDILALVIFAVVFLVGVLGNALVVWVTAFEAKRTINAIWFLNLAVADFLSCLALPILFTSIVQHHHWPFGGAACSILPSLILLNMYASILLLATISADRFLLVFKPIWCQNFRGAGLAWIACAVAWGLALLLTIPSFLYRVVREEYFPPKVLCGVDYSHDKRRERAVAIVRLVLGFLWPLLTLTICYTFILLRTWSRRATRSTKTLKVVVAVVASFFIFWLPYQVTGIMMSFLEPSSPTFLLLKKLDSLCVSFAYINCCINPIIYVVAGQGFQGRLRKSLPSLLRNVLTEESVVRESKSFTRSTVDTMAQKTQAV
The data set can be described thus: Inhibition of C5a binding to human C5aR expressed in HEK293 cells. The class given is cell-based.

The target in another data set is Melanocortin receptor 4 (Homo sapiens, UniProt P32245). The data set can be described thus: Binding affinity to MC4 receptor.
Sequence of Melanocortin receptor 4 (P32245 whole entry): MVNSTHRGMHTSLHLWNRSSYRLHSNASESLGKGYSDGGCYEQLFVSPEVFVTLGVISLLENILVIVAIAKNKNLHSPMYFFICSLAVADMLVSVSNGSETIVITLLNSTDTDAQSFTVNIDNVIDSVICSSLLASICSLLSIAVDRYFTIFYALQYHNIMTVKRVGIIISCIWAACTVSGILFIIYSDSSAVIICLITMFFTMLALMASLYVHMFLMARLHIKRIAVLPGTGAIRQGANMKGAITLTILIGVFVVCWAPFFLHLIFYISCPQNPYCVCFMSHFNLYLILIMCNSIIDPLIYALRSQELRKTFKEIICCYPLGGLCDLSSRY
Another data set concerns the target Nociceptin receptor (Homo sapiens, UniProt P41146). Put plainly: Binding affinity to ORL1 receptor.
Another data set addresses T2, Substance-K receptor (Homo sapiens, UniProt P21452).
T2 sequence (P21452 whole entry): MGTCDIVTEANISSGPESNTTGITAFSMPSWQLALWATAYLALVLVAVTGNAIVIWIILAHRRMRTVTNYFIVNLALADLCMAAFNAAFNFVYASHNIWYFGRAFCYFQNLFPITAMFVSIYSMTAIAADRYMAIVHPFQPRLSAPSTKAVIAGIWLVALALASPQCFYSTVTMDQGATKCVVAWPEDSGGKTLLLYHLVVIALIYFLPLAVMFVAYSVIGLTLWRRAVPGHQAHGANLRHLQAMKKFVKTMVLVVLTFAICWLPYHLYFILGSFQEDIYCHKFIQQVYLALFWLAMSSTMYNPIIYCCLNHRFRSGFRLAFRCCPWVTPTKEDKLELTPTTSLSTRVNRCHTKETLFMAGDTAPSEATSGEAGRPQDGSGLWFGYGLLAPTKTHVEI
The data set can be described thus: Binding affinity to NK2 receptor.

Data set [3] has as its target T1, C5a anaphylatoxin chemotactic receptor 1. Put plainly: Antagonist activity at human C5aR expressed in human PMN cells assessed as inhibition of glucosaminidase release. The data set is classed as functional, cell-based.
The target is the same in data set [4]. Put plainly: Antagonist activity at human C5aR in CD88 transfected RBL cells assessed as inhibition of C5a-induced glucosaminidase release. The data set is classed as functional, cell-based. The gist of the method: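 Functional antagonism read as inhibition of glucosaminidase release stimulated by C5a from RBL cells transfected with CD88 (RBL+); IC50 in µM.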

SMILES strings stand for the structures. Some results are limits rather than exact numbers.

Sequence of Nociceptin receptor (P41146 whole entry): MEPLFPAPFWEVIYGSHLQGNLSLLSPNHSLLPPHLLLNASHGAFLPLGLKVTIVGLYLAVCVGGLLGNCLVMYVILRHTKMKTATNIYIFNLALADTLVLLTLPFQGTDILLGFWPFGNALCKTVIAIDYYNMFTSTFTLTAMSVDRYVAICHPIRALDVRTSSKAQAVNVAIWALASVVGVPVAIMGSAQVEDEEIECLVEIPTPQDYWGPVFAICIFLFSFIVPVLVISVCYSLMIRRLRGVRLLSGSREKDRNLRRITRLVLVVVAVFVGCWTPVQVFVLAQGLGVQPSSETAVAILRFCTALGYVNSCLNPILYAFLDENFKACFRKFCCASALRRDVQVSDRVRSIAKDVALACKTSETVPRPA
Sequence of CYP3A4 (P08684 whole entry): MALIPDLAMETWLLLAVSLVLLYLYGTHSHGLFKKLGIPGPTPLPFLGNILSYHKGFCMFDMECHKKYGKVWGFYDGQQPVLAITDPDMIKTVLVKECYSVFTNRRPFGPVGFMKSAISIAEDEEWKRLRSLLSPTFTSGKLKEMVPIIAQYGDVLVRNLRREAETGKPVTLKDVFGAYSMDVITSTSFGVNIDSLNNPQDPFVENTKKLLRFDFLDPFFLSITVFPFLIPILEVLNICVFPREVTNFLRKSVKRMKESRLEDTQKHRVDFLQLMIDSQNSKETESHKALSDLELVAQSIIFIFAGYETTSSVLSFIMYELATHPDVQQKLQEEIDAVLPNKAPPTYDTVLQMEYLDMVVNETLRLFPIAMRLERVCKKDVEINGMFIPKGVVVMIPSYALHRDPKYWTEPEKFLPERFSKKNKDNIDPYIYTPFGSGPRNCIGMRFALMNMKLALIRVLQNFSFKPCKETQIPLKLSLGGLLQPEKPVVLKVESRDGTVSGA

Consider `CC(C)CC[C@@H](NC(=O)[C@@H]1CCCN1C(=O)[C@H](CCCN)NC(=O)[C@H](Cc1ccccc1)NC(=O)[C@@H]1CC(=O)NC(=O)N1)C(=O)N[C@@H](Cc1ccc(F)cc1)C(=O)N[C@@H](Cc1ccccc1)C(N)=O`, for which the remaining at 1 h in data set [1] was 80%. For the same molecule, the IC50 with J774.A1 is 420 nM; at Vasopressin V1a receptor, 740 nM; in [2], 111 nM; on Melanocortin receptor 4 it was 13000 nM; on Nociceptin receptor it was above 50000 nM; at Substance-K receptor, 710 nM. The IC50 is 41 nM in data set [3] and 39 nM in [4]. At CYP3A4, this molecule returned an inhibition at 10 µM of 38%.
